Measured values: ChEMBL document CHEMBL5030567, “Macrocyclic Inhibitors of HGF-Activating Serine Proteases Overcome Resistance to Receptor Tyrosine Kinase Inhibitors and Block Lung Cancer Progression” (J Med Chem, 2021)
Activity calls are given as the source filed them. The rule behind the calls is not given here.

Experiments:
[1] = target: Coagulation factor X (Homo sapiens, UniProt P00742); assay: Inhibition of recombinant C-terminal 10His-tagged human coagulation factor 10a (Leu24 to Lys488 residues) expressed in baculovirus infected Sf9 insect cells using Bz-Ile-Glu-Gly-Arg-pNA as substrate preincubated for 30 mins followed by substrate addition by chromogenic assay
[2] = Stability in mouse plasma assessed as half life; format: ADME, cell-free
[3] = Stability in human plasma assessed as half life; format: ADME, cell-free
[4] = test system: NCI-H596; assay: Inhibition of pro-HGF stimulated cell growth in human H596 cells at […] by ELISA; format: functional, cell-based; conditions: dose 33.3 µM
[5] = target: Prothrombin (Homo sapiens, UniProt P00734); assay: Inhibition of recombinant thrombin (unknown origin) using D-Phe-Pip-Arg-pNA as substrate preincubated for 30 mins followed by substrate addition by chromogenic assay
[6] = Plasma protein binding in mouse assessed as unbound fraction; format: ADME, cell-free
[7] = Half life in mouse plasma at 20 mg/kg, ip; format: ADME, organism-based; conditions: for t1/2: in vivo, 20 mg/kg
[8] = target: Serine protease hepsin (Homo sapiens, UniProt P05981); assay: Inhibition of recombinant human C-terminal 10-His tagged hepsin (Arg45 to Leu417) expressed in mouse myeloma cells using Boc-QAR-AMC as substrate preincubated for 30 mins followed by substrate addition by fluorescence based assay; format: single protein
Method in brief: (§1)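 Inhibitor in 11-point serial dilution (0-20 µM final, 2% DMSO) pre-incubated 30 min at room temperature with enzyme in TNC buffer (25 mM Tris, 150 mM NaCl, 5 mM CaCl2, 0.01% Triton X-100, pH 8). […] Hepsin activated beforehand 24 h at 37°C. Fluorescence ex 380/em 460 nm kinetic; four-parameter fit of velocities; mean of three experiments.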

[9] = target: T1, Hepatocyte growth factor activator serine protease (Homo sapiens, UniProt Q04756); assay: Inhibition of recombinant human HGFA serine protease domain using Boc-QLR-AMC as substrate preincubated for 30 mins followed by substrate addition by fluorescence based assay; method in brief: as §1
T1 sequence (Q04756 whole entry): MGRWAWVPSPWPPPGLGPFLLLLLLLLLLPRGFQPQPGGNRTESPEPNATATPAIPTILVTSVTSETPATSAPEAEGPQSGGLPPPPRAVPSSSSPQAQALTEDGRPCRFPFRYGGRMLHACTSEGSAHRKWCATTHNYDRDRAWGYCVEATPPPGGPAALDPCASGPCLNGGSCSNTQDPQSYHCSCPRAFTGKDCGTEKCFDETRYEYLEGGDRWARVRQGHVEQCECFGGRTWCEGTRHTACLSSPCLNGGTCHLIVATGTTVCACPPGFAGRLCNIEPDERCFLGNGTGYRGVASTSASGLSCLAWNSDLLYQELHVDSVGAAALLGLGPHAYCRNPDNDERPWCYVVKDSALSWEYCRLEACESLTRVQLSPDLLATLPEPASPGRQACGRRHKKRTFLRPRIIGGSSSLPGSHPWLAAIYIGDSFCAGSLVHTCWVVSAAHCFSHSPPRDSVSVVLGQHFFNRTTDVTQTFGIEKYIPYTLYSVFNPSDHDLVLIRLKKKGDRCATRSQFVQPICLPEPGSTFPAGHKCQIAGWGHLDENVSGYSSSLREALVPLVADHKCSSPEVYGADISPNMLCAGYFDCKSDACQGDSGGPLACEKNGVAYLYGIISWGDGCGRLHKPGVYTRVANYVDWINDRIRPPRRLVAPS

[10] = target: T2, Suppressor of tumorigenicity 14 protein (Homo sapiens, UniProt Q9Y5Y6); assay: Inhibition of recombinant human N-terminal met-His6-tagged matriptase catalytic domain (Gly596 to Val855 residues) expressed in Escherichia coli using Boc-QAR-AMC as substrate preincubated for 30 mins followed by substrate addition by fluorescence based assay; method in brief: as §1
T2 sequence (Q9Y5Y6 whole entry): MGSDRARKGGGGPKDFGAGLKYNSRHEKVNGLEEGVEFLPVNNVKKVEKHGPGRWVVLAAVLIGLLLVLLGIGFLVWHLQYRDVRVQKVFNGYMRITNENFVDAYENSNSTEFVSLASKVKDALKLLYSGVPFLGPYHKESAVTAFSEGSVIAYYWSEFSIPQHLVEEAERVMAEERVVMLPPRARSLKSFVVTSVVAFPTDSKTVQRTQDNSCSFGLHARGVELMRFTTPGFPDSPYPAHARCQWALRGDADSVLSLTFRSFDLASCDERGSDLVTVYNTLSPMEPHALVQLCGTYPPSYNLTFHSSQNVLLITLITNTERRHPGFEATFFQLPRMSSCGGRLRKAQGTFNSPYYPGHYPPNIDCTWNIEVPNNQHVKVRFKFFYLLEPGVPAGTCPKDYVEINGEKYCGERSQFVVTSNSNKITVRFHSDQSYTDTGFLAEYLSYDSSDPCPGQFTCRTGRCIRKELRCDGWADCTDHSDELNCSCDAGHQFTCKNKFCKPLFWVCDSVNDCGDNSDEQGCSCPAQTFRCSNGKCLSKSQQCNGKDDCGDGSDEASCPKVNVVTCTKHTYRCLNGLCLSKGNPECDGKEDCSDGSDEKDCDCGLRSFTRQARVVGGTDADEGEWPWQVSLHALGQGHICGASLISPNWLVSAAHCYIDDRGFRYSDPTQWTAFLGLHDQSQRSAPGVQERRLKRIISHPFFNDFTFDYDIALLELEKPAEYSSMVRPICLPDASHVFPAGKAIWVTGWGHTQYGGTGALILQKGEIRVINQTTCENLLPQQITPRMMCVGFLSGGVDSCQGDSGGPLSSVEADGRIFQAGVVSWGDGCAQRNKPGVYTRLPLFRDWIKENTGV

[11] = test system: HCC827; assay: Cytotoxicity against human HCC827 cells assessed as reduction in cell viability at 20 nM after 72 hrs in presence of pro-HGF by crystal violet staining based assay; format: functional
Method in brief: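 HCC827 cells treated with gefitinib (20 nM) with or without pro-HGF (100 ng/ml) and with compound (0.1-1 µM). Viability by crystal violet staining after 72 h. Means±S.E.M., n=3-5; one-way ANOVA with Dunnett's test versus gefitinib plus pro-HGF.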

[12] = test system: NCI-H596; assay: Inhibition of pro-HGF stimulated cell growth in human H596 cells at 500 nM by ELISA; format: functional, cell-based
[13] = test system: NCI-H596; assay: Antitumor activity against human NCI-H596 cells xenografted in hHGF knock in NSG mouse assessed as tumor growth inhibition at 40 mg/kg, po administered daily for 14 to 16 days; format: functional, organism-based; conditions: time 14-16 day
Method in brief: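 Female hHGF-KI NSG mice given 2 million H596 cells, or males given 0.5 million. Dosing started at tumor volume ~40 or ~350 mm3. Daily oral dosing at 40 mg/kg for 16 or 14 days. Tumor growth compared with control-treated mice by ANOVA with Dunnett's test, n=3-6 per group.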

[14] = test system: NCI-H596; assay: Antitumor activity against human NCI-H596 cells xenografted in hHGF knock in NSG mouse assessed as tumor growth inhibition at 40 mg/kg, po administered daily for 25 days; format: functional, organism-based; conditions: time 25.0 day
Method in brief: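 Prevention design in female hHGF-KI NSG mice injected with ten million H596 cells. Oral dosing at 40 mg/kg daily began immediately after injection and ran for 25 days. Tumor growth tracked, n=3-5 per group, Dunnett's test versus control.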

[15] = test system: EBC-1; assay: Cytotoxicity against human EBC-1 cells assessed as reduction in cell viability preincubated with pro-HGF for 24 hrs followed by compound addition and measured after 48 hrs by CellTiter-Glo assay; format: functional, cell-based

Compound | t1/2 [2] | t1/2 [3] | also measured
CC(=O)N[C@H]1CC(=O)NCCCC[C@@H](C(=O)N[C@@H](CCCNC(=N)N)C(=O)c2nc3ccccc3s2)NC(=O)[C@H](C)NC1=O | 4.353 h | 3.602 h | IC50 [1]: > 20 µM
CC(=O)N[C@H]1CC(=O)NCCCC[C@@H](C(=O)N[C@@H](CCCNC(=N)N)C(=O)c2nc3ccccc3s2)NC(=O)[C@H](C(C)C)NC1=O | > 4.818 h | > 4.818 h | 
N=C(N)Nc1ccc(C(=O)Oc2ccc3cc(C(=N)N)ccc3c2)cc1 |  |  | inhibition [4]: Active
CC(=O)N[C@H]1CCCCNC(=O)CC[C@@H](C(=O)N[C@@H](CCCNC(=N)N)C(=O)c2nc3ccccc3s2)NC(=O)[C@H](CC(C)C)NC1=O | 4.57 h | > 4.82 h | IC50 [5]: > 20 µM; fraction unbound [6]: 0.184; t1/2 [7]: 0.71 h
CC(=O)N[C@H]1CC(=O)NCCCC[C@@H](C(=O)N[C@@H](CCCNC(=N)N)C(=O)c2nc3ccccc3s2)NC(=O)[C@H](CC(N)=O)NC1=O | > 4.818 h | > 4.818 h | 
CC(=O)N[C@H]1CCCCNC(=O)CC[C@@H](C(=O)N[C@@H](CCCNC(=N)N)C(=O)c2nc3ccccc3s2)NC(=O)[C@H](CCCNC(=N)N)NC1=O | 2.6 h | 2.52 h | IC50 [5]: > 20 µM; IC50 [1]: 0.155 µM; fraction unbound [6]: 0.259
CSCC[C@@H]1NC(=O)[C@@H](NC(C)=O)CC(=O)NCCCC[C@@H](C(=O)N[C@@H](CCCNC(=N)N)C(=O)c2nc3ccccc3s2)NC1=O | > 4.818 h | > 4.818 h | 
CC(=O)N[C@H]1CC(=O)NCCCC[C@@H](C(=O)N[C@@H](CCCNC(=N)N)C(=O)c2nc3ccccc3s2)NC(=O)CNC1=O | > 4.818 h | > 4.818 h | 
CC(=O)N[C@H]1CC(=O)NCCCC[C@@H](C(=O)N[C@@H](CCCNC(=N)N)C(=O)c2nc3ccccc3s2)NC(=O)[C@H](Cc2ccccc2)NC1=O | > 4.818 h | > 4.818 h | IC50 [8]: 0.017 µM; t1/2 [7]: 1.61 h
CC(=O)N[C@H]1CCCCNC(=O)C[C@@H](C(=O)N[C@@H](CCCNC(=N)N)C(=O)c2nc3ccccc3s2)NC(=O)[C@H](CC(C)C)NC1=O | 2.97 h | > 4.82 h | IC50 [5]: > 20 µM; IC50 [9]: > 20 µM; IC50 [10]: 0.02 µM; fraction unbound [6]: 0.853
COc1cc2ncnc(Nc3ccc(F)c(Cl)c3)c2cc1OCCCN1CCOCC1 |  |  | Activity [11]: inactive
CC(=O)N[C@H]1CC(=O)NCCCC[C@@H](C(=O)N[C@@H](CCCNC(=N)N)C(=O)c2nc3ccccc3s2)NC(=O)[C@H](Cc2ccc(O)cc2)NC1=O | 4.613 h | > 4.818 h | IC50 [9]: > 20 µM
CC(=O)N[C@H]1CC(=O)NCCCC[C@@H](C(=O)N[C@@H](CCCNC(=N)N)C(=O)c2nc3ccccc3s2)NC(=O)[C@H](CCC(N)=O)NC1=O | > 4.818 h | > 4.818 h | IC50 [1]: > 20 µM
CC(=O)N[C@H]1CC(=O)NCCCC[C@@H](C(=O)N[C@@H](CCCNC(=N)N)C(=O)c2nccs2)NC(=O)[C@H](CC(C)C)NC1=O | > 4.818 h | > 4.818 h | IC50 [9]: > 20 µM
Cn1cc(-c2ccc3nnc(C(F)(F)c4ccc5ncccc5c4)n3n2)cn1 |  |  | inhibition [12]: Active; Activity [13]: Active; Activity [14]: Active; Activity [15]: inactive
CC(=O)N[C@H]1CC(=O)N(C)CCCC[C@@H](C(=O)N[C@@H](CCCNC(=N)N)C(=O)c2nc3ccccc3s2)NC(=O)[C@H](CC(C)C)NC1=O | > 4.82 h | > 4.82 h | IC50 [9]: 12 µM; half-life ([7]; plasma): 0.553 h
CC(=O)N[C@H]1CC(=O)NCCCC[C@@H](C(=O)N[C@@H](CCCNC(=N)N)C(=O)c2nc3ccccc3s2)NC(=O)[C@H]([C@@H](C)O)NC1=O | 3.21 h | 4.142 h | IC50 [9]: 11.8 µM; IC50 [10]: 0.0037 µM; IC50 [8]: 0.0058 µM; IC50 [1]: 13.3 µM
